Assay outcomes from PubChem BioAssay.
Shown are actives, neighbours in structure and some others; about 3.7% of the full set was active somewhere.
procasp3 activ = activators of human procaspase-3. P42574. recombinant procaspase-3 D3A, Ac-DEVD-pNA absorbance 405 nm. activation, % at 8.5 µM. 330,000 tested, 0.11% active;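 active means activation above the mean of all tested compounds plus 3 SD, cut at about 21% in these data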
Target sequence (P42574 whole entry D9A/D28A/D175A): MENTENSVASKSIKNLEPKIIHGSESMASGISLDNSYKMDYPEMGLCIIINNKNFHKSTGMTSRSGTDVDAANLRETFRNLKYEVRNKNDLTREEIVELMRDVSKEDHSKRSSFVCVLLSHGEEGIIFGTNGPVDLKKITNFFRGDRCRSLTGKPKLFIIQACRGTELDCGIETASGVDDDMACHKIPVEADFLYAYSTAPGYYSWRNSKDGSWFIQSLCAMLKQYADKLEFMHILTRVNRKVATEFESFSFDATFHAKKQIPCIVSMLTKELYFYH
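Assay system: Autoprocessing-dead procaspase-3 D3A mutant enzyme; also added: Ac-DEVD-pNA; doses: one concentration, 8.5 µM nominal, 0.8% DMSO; times: 1 h compound preincubation, 2 h substrate hydrolysis at 25 °C; technique: 405 nm absorbance of p-nitroaniline, reads at 0 and 120 min; measure: % activation between DMSO and enzyme-spiked controls; repeats: single replicate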
procasp7 counter = activates human procaspase-7, counter-screen for procaspase-3 activators | 330,000 tested, 0.093% active | recombinant procaspase-7, Ac-DEVD-pNA absorbance 405 nm; D23A/D198A/D206A triple mutant, cannot self-cleave; scale: DMSO 0, 5 µM enzyme 100 | P55210 | activation, % at 8.5 µM;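 active means percent activation above the screen-wide mean plus 3 SD, cut at about 25% in these data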
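Replicates: singlicate. Assay system: Procaspase-7 triple mutant (PC-7 D3A). Signal: 405 nm absorbance of p-nitroaniline. Times: 1 h preincubation, 2 h reaction. Buffer or medium: Zinc-free HEPES pH 7.4 with 300 mM NaCl, 0.01% Triton X-100. Also added: DEVD-pNA substrate. Benchmarks: DMSO wells as 0%, DMSO with 5 µM added PC-7 as 100%.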
NR3A LBD binder = modulates the human NR3A ligand-binding domain | Tm shift relative to glycine control, % at 25 µM | AID 1259313 | 340,000 tested, 2.5% active | NR3A LBD differential scanning fluorimetry, Tm shift; 0% = protein alone, 100% = glycine-bound protein;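 active means melting temperature shift of at least 10% of the positive control shift, at one fixed dose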
MPTP block = inhibitors of mitochondrial permeability transition pore | isolated mouse mitochondria, Ca2+ swelling absorbance, 30 min | inhibition, % at 10 µM | 360,000 tested, 1.4% active;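 active means inhibition of 50% or more, scaled per plate between neutral and stimulator controls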
aDG glyco act = increases alpha dystroglycan glycosylation. Pro5-aDG cells, alpha-DG glycosylation AlphaScreen (IIH6); 0% Pro5, 100% B10-LARGE cell signal. activation, % at 10 µM. 360,000 tested, 0.22% active. AID 624168;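 active means activation of at least 8% versus controls, or a plate z-score of at least 8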;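 further: Pro5 are CHO cells carrying HIG-tagged alpha-DG that lacks glycosylation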
Rh123 counter = mitochondrial membrane potential, counter-screen; shares compounds with MPTP block; isolated mitochondria, Rhodamine 123 fluorescence; inhibition, % at 10 µM; 5,000 tested, 78% active; in the data active means inhibition above about 22%
MPTP abs DR = dose response confirmation of mitochondrial permeability transition pore inhibitors. shares compounds with MPTP block. isolated mitochondria swelling, absorbance. IC50, µM. 780 tested, 58% active; in the data active means IC50 below about 20 µM
MPTP cs DR = MPTP inhibitor counter-screen activity, dose response; IC50, µM; shares compounds with MPTP block; isolated mitochondria counterscreen, fluorescence read-out; 780 tested, 49% active; in the data active means IC50 below about 80 µM
Hits are given with their value; . = inactive; / = no result given.

SMILES	procasp3 activ	procasp7 counter	NR3A LBD binder	MPTP block	aDG glyco act	Rh123 counter	others
NC(=S)n1[nH]c(-c2ccc([N+](=O)[O-])cc2)c(N=Nc2cccc([N+](=O)[O-])c2)c1=O	/	/	26.5	107.6	.	75.9
CC(=O)c1cn(CCOc2ccccc2C)c2ccccc12	.	.	.	96.5	.	81.7
Cc1c(C(C)C)c(=O)n(-c2ccc(S(=O)(=O)NC3CCCCC3)cc2)n1C	.	.	.	.	.	/
S=C(NCCSCc1ccccc1Cl)Nc1ccccc1	.	.	.	81.6	.	104.1
CC(=O)c1ccc(NC(=S)Nc2ccc(Br)c(Cl)c2)cc1	.	.	29	96	.	100
CC1(C(=O)NCc2ccccc2)CN(S(C)(=O)=O)CC(=O)N1CCc1ccccc1F (configuration not stated)	/	/	/	.	.	/
N#Cc1ccc(CSc2ccc(S(=O)(=O)N3CCCCCC3)cn2)cc1	/	/	.	.	.	/
OCCNCc1cc(Br)ccc1OCc1ccc(Cl)cc1	.	.	.	.	.	/
Cc1nn(CCCC(=O)Nc2cc(Oc3ccccc3)cc([N+](=O)[O-])c2)c(C)c1[N+](=O)[O-]	.	.	.	.	.	/
O=C(COc1ccccc1)NC(NC(=S)Nc1ccccc1O)C(Cl)(Cl)Cl (configuration not stated)	.	.	.	72.6	.	74.3
Cc1ccccc1OCCCCn1cnc2ccccc21	.	.	.	92.6	.	88.7
C[C@@H]1CN([C@@H](C)CO)C(=O)c2cc(C#Cc3ccccc3)cnc2O[C@H]1CN(C)C(=O)c1ccccc1F	/	/	/	.	.	/
O=S(=O)(Nc1ccc2c(c1)OCCO2)c1ccc2oc3ccccc3c2c1	.	.	.	68	.	81
OC(c1cc(C(F)(F)F)nc2c(C(F)(F)F)cccc12)C1CCCCN1 (configuration not stated)	.	.	.	92	.	.
CCCCn1cnc2c(c(-c3ccccc3)c(-c3ccccc3)n2Cc2ccco2)c1=N	.	.	.	.	.	/
O=C(Cc1ccc([N+](=O)[O-])cc1)Nc1cccc(C(F)(F)F)c1	.	.	.	81.3	.	81.6
O=S(=O)(Nc1nc2ccccc2nc1N1CCN(c2ccccc2F)CC1)c1ccc(Cl)cc1	.	.	21.2	79.3	.	88.0
O=C(Cn1cc(COc2ccc3ccccc3c2)nn1)NS(=O)(=O)c1cccc(OC(F)F)c1	/	/	/	.	.	/
CCOC(=O)/C(=C\c1ccccc1)C(=O)CCN1CCOCC1	/	/	.	.	.	/
CC(O)C1CCC2C3CCC4CC(O)CCC4(C)C3C(=O)CC12C (configuration not stated)	/	/	.	.	.	/
Cc1cc(N2CCN(c3nc4ccccc4s3)CC2)n2ncnc2n1	.	.	.	82.1	4.2	72.8
CCCOc1ccc(Cn2cnc3ccccc32)cc1	.	.	.	89.0	.	76.8
CCOc1ccc(NC(=S)NNc2ccnc3cc(Cl)ccc23)cc1	.	.	.	80.8	.	63.1
CC(NC(=O)C1CCCCC1)C(=O)NC1=NCCS1 (configuration not stated)	.	.	.	.	.	/
CC1=NN(c2ccc([N+](=O)[O-])cc2)C(=O)/C1=C\N(C)C	.	.	.	99.4	.	.
NNC(=O)c1cc2c(N3CCC(Cc4ccccc4)CC3)ncnc2s1	.	.	.	89.2	.	59.4
O=C(COC(=O)c1cn(-c2ccccc2)nc1-c1ccc(F)cc1)Nc1ncc(Cl)cc1Cl	.	.	.	.	.	/
COC(=O)c1cn[nH]c1NC(=S)Nc1ccc(Cl)c(Cl)c1	.	.	11.4	99.4	.	81.4
Oc1ccc(Br)cc1-c1cc(-c2ccccc2Cl)[nH]n1	.	.	23	74	.	59
NC(=O)NN=C1CC2CC1C1C=CCC21 (configuration not stated)	/	/	.	.	.	/
